{
  "source": "paper PMC9272570",
  "about": "(Journal of Drug Delivery Science and Technology, 2022)",
  "key": {"duodenum": {"system": "duodenum", "experiment": "In-situ rabbit intestinal perfusion, duodenum", "assay_type": "in vivo", "outline": "(§1)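 Rabbits were anaesthetised with IM chlorpromazine 2 mg/kg, then ketamine 45 mg/kg twice at a 15 min interval. The segment was cannulated (duodenum 15 cm, jejuno-ileum 30 cm) and rinsed with 37 °C saline. Test compound at 30 μg/ml in PBS with 10% v/v PEG 200 was perfused at 0.27 ml/min. Effluent was collected every 10 min for 2 h, weighed and assayed by HPLC-UV at 210 nm. Fa, ARL and L95% came from second-hour, water-flux-corrected Cout/Cin. Pathway was judged from PeA dependence on water flux.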"}, "Dissolution studies": {"experiment": "Dissolution studies", "assay_type": "physicochemical", "conditions": "50 rpm", "outline": "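900 ml medium (0.01 M phosphate buffer), 37 ± 0.5 °C. Load: 400 mg test compound or equivalent; formulations contained avicel and aerosil. 5 ml samples withdrawn at 5, 10, 15, 30, 45 and 60 min, filtered (0.45 μm) and replaced with fresh medium. Quantified by reversed-phase C18 HPLC (0.02 M KH2PO4 pH 6.8:acetonitrile 25:75). Cumulative amount dissolved expressed as % of load. Triplicates.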"}, "jejuno-ileum": {"system": "jejuno-ileum", "experiment": "In-situ rabbit intestinal perfusion, jejuno-ileum", "assay_type": "in vivo", "outline": "as §1"}, "[1]": {"conditions": "SEM in brackets, n = 3, listed as lopinavir"}, "[2]": {"conditions": "from regression of absorptive clearance vs water flux"}},
  "data": [
    {"compound": "Cc1cccc(C)c1OCC(=O)N[C@@H](Cc1ccccc1)[C@@H](O)C[C@H](Cc1ccccc1)NC(=O)[C@H](C(C)C)N1CCCNC1=O", "note": "[Pure Lopinavir, Lopinavir]", "values": [
      {"measurement": "ARL (anatomical reserve length)", "setting": "duodenum", "result": "−261.18", "unit": "cm"},
      {"measurement": "%Fa/L (percentage fraction absorbed per unit length)", "setting": "duodenum; SEM in brackets, n = 3", "result": "1.61 (0.454) %cm^−1"},
      {"measurement": "L95% (required length for 95% absorption)", "setting": "duodenum; SEM in brackets, n = 3", "result": "276.18 (121.5) cm"},
      {"measurement": "Rout/Rin (fraction remaining after absorption)", "setting": "duodenum; SEM in brackets, n = 3", "result": "0.759 (0.068)"},
      {"measurement": "L95% (required length for 95% absorption)", "setting": "duodenum; [1]", "result": 276.18, "unit": "cm"},
      {"measurement": "Absorption pathway: Paracellular", "setting": "duodenum; [2]", "result": 38.3, "unit": "%"},
      {"measurement": "Absorption pathway: Transcellular", "setting": "duodenum; [2]", "result": 61.7, "unit": "%"},
      {"measurement": "total amount liberated after 1 h", "setting": "Dissolution studies; 1% w/v Tween 80 in phosphate buffer pH 6.8, 37 °C", "result": "41.85 % of the dose"},
      {"measurement": "% DE (dissolution efficiency)", "setting": "Dissolution studies; 900 ml 1% w/v Tween 80 in 0.01 M phosphate buffer pH 6.8, 37 °C, 60 min, SD, n = 3", "result": "24.96 (1.48) %"},
      {"measurement": "ARL (anatomical reserve length)", "setting": "jejuno-ileum", "result": "−240.22", "unit": "cm"},
      {"measurement": "%Fa/L (percentage fraction absorbed per unit length)", "setting": "jejuno-ileum; SEM in brackets, n = 3", "result": "1.17 (0.27) %cm^−1"},
      {"measurement": "L95% (required length for 95% absorption)", "setting": "jejuno-ileum; SEM in brackets, n = 3", "result": "339.54 (79.03) cm"},
      {"measurement": "Rout/Rin (fraction remaining after absorption)", "setting": "jejuno-ileum; SEM in brackets, n = 3", "result": "0.657 (0.083)"},
      {"measurement": "L95% (required length for 95% absorption)", "setting": "jejuno-ileum; [1]", "result": 339.54, "unit": "cm"},
      {"measurement": "Absorption pathway: Paracellular", "setting": "jejuno-ileum; [2]", "result": 0, "unit": "%"},
      {"measurement": "Absorption pathway: Transcellular", "setting": "jejuno-ileum; [2]", "result": 100, "unit": "%"}
    ]}
  ]
}
